Source: ChEMBL document CHEMBL1671716, “Antimicrobial susceptibility patterns for recent clinical isolates of anaerobic bacteria in South Korea” (2010)
In brackets after ≈: the same amount, converted by molar mass.

Assays:
Phocaeicola vulgatus [1] = assay: Antimicrobial activity against Bacteroides vulgatus assessed as percent resistant isolates after 48 hrs by agar dilution method; type: functional
Method in brief: (§1)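 CLSI agar dilution on recent Korean clinical anaerobe isolates. Inoculum 10^5 CFU per spot by replicator. Plates incubated in an anaerobic chamber at 37°C for 48 h. For piperacillin plus tazobactam, tazobactam was held constant at 4 μg/ml. Resistance and susceptibility rates derived from MICs.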

Schaalia meyeri [2] = assay: Antimicrobial activity against Actinomyces meyeri after 48 hrs by agar dilution method; type: functional
Method in brief: (§2)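 MICs on clinical anaerobe isolates by the CLSI agar dilution method. Inoculum of 10^5 CFU applied with a Steers replicator. Plates incubated 48 h at 37°C in an anaerobic chamber.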

Prevotella bivia [3] = assay: Antimicrobial activity against Prevotella bivia assessed as percent susceptible isolates after 48 hrs by agar dilution method in presence of 4 ug/ml beta-lactamase inhibitor Tazobactam; type: functional
Method in brief: (§3)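 CLSI agar dilution (M11-A7); inoculum 10^5 CFU applied by replicator; plates incubated anaerobically 48 h at 37°C. For piperacillin-tazobactam, tazobactam held constant at 4 μg/ml.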

Phocaeicola vulgatus [4] = assay: Antimicrobial activity against Bacteroides vulgatus after 48 hrs by agar dilution method; type: functional; method in brief: as §2
Hoylesella oralis [5] = assay: Antimicrobial activity against Prevotella oralis after 48 hrs by agar dilution method in presence of 4 ug/ml beta-lactamase inhibitor Tazobactam; type: functional; method in brief: as §3
Actinomyces naeslundii [6] = assay: Antimicrobial activity against Actinomyces naeslundii assessed as percent resistant isolates after 48 hrs by agar dilution method; type: functional; method in brief: as §1
Hoylesella oralis [7] = assay: Antimicrobial activity against Prevotella oralis after 48 hrs by agar dilution method; type: functional; method in brief: as §3
Schaalia odontolytica [8] = assay: Antimicrobial activity against Actinomyces odontolyticus assessed as percent susceptible isolates after 48 hrs by agar dilution method; type: functional
Prevotella buccae [9] = assay: Antimicrobial activity against Prevotella buccae assessed as percent resistant isolates after 48 hrs by agar dilution method; type: functional, Segatella buccae; method in brief: as §1
Clostridium perfringens = assay: Antimicrobial activity against Clostridium perfringens assessed as percent susceptible isolates after 48 hrs by agar dilution method in presence of 4 ug/ml beta-lactamase inhibitor Tazobactam; type: functional; method in brief: as §1
[10] = tested on: Bifidobacterium adolescentis; assay: Antimicrobial activity against Bifidobacterium adolescentis after 48 hrs by agar dilution method; type: functional; method in brief: as §2
Actinomyces naeslundii [11] = assay: Antimicrobial activity against Actinomyces naeslundii after 48 hrs by agar dilution method; type: functional; method in brief: as §2
[12] = tested on: Bacteroides thetaiotaomicron; assay: Antimicrobial activity against Bacteroides thetaiotaomicron after 48 hrs by agar dilution method; type: functional; method in brief: as §2
Prevotella buccae [13] = assay: Antimicrobial activity against Prevotella buccae assessed as percent susceptible isolates after 48 hrs by agar dilution method in presence of 4 ug/ml beta-lactamase inhibitor Tazobactam; type: functional, Segatella buccae; method in brief: as §3
[14] = tested on: Porphyromonas asaccharolytica; assay: Antimicrobial activity against Porphyromonas asaccharolytica after 48 hrs by agar dilution method; type: functional; method in brief: as §3
Schaalia meyeri [15] = assay: Antimicrobial activity against Actinomyces meyeri assessed as percent resistant isolates after 48 hrs by agar dilution method in presence of 4 ug/ml beta-lactamase inhibitor Tazobactam; type: functional; method in brief: as §1
Bacteroides fragilis [16] = assay: Antimicrobial activity against Bacteroides fragilis after 48 hrs by agar dilution method; type: functional; method in brief: as §2
Prevotella bivia [17] = assay: Antimicrobial activity against Prevotella bivia after 48 hrs by agar dilution method; type: functional; method in brief: as §3
Clostridioides difficile [18] = assay: Antimicrobial activity against Clostridium difficile assessed as percent susceptible isolates after 48 hrs by agar dilution method; type: functional
Fusobacterium mortiferum = assay: Antimicrobial activity against Fusobacterium mortiferum after 48 hrs by agar dilution method; type: functional; method in brief: as §3
Anaerococcus prevotii [19] = assay: Antimicrobial activity against Anaerococcus prevotii after 48 hrs by agar dilution method in presence of 4 ug/ml beta-lactamase inhibitor Tazobactam; type: functional
Method in brief: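 MICs by CLSI agar dilution for piperacillin combined with tazobactam, with tazobactam held constant at 4 μg/ml. Clinical anaerobe isolates inoculated at 10^5 CFU by Steers replicator. Plates kept in an anaerobic chamber at 37°C for 48 h.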

Fusobacterium necrogenes = assay: Antimicrobial activity against Fusobacterium necrogenes after 48 hrs by agar dilution method; type: functional; method in brief: as §3
Finegoldia magna [20] = assay: Antimicrobial activity against Finegoldia magna assessed as percent susceptible isolates after 48 hrs by agar dilution method; type: functional; method in brief: as §3
[21] = tested on: Peptoniphilus asaccharolyticus; assay: Antimicrobial activity against Peptoniphilus asaccharolyticus assessed as percent susceptible isolates after 48 hrs by agar dilution method; type: functional; method in brief: as §3
Bacteroides ovatus [22] = assay: Antimicrobial activity against Bacteroides ovatus assessed as percent susceptible isolates after 48 hrs by agar dilution method; type: functional
Prevotella intermedia = assay: Antimicrobial activity against Prevotella intermedia assessed as percent resistant isolates after 48 hrs by agar dilution method; type: functional; method in brief: as §1
Clostridioides difficile [23] = assay: Antimicrobial activity against Clostridium difficile assessed as percent susceptible isolates after 48 hrs by agar dilution method in presence of 4 ug/ml beta-lactamase inhibitor Tazobactam; type: functional; method in brief: as §3
Anaerococcus prevotii [24] = assay: Antimicrobial activity against Anaerococcus prevotii assessed as percent susceptible isolates after 48 hrs by agar dilution method; type: functional
Fusobacterium nucleatum = assay: Antimicrobial activity against Fusobacterium nucleatum after 48 hrs by agar dilution method in presence of 4 ug/ml beta-lactamase inhibitor Tazobactam; type: functional; method in brief: as §3
Bacteroides ovatus [25] = assay: Antimicrobial activity against Bacteroides ovatus assessed as percent resistant isolates after 48 hrs by agar dilution method in presence of 4 ug/ml beta-lactamase inhibitor Tazobactam; type: functional; method in brief: as §1
Anaerococcus prevotii [26] = assay: Antimicrobial activity against Anaerococcus prevotii assessed as percent resistant isolates after 48 hrs by agar dilution method in presence of 4 ug/ml beta-lactamase inhibitor Tazobactam; type: functional; method in brief: as §1
[27] = tested on: Peptoniphilus asaccharolyticus; assay: Antimicrobial activity against Peptoniphilus asaccharolyticus assessed as percent resistant isolates after 48 hrs by agar dilution method; type: functional; method in brief: as §1
Finegoldia magna [28] = assay: Antimicrobial activity against Finegoldia magna assessed as percent resistant isolates after 48 hrs by agar dilution method; type: functional; method in brief: as §1
Eggerthella lenta = assay: Antimicrobial activity against Eubacterium lentum assessed as percent resistant isolates after 48 hrs by agar dilution method; type: functional; method in brief: as §1
[29] = tested on: Parabacteroides distasonis; assay: Antimicrobial activity against Bacteroides distasonis assessed as percent resistant isolates after 48 hrs by agar dilution method; type: functional; method in brief: as §1
Schaalia odontolytica [30] = assay: Antimicrobial activity against Actinomyces odontolyticus after 48 hrs by agar dilution method; type: functional; method in brief: as §2
Bacteroides caccae = assay: Antimicrobial activity against Bacteroides caccae assessed as percent resistant isolates after 48 hrs by agar dilution method; type: functional; method in brief: as §1
Schaalia odontolytica [31] = assay: Antimicrobial activity against Actinomyces odontolyticus assessed as percent susceptible isolates after 48 hrs by agar dilution method in presence of 4 ug/ml beta-lactamase inhibitor Tazobactam; type: functional; conditions: pooled result: one value given for 8 cell lines, strains, targets or settings
Eubacterium sp. = assay: Antimicrobial activity against Eubacterium sp. assessed as percent susceptible isolates after 48 hrs by agar dilution method; type: functional; method in brief: as §3
[32] = tested on: Parabacteroides distasonis; assay: Antimicrobial activity against Bacteroides distasonis assessed as percent susceptible isolates after 48 hrs by agar dilution method; type: functional
Bacteroides fragilis [33] = assay: Antimicrobial activity against Bacteroides fragilis assessed as percent susceptible isolates after 48 hrs by agar dilution method; type: functional
Phocaeicola vulgatus [34] = assay: Antimicrobial activity against Bacteroides vulgatus assessed as percent susceptible isolates after 48 hrs by agar dilution method in presence of 4 ug/ml beta-lactamase inhibitor Tazobactam; type: functional

**Q.** How did the Activity (Phocaeicola vulgatus [1]) turn out when CCN1CCN(C(=O)N[C@@H](C(=O)N[C@@H]2C(=O)N3[C@@H]2SC(C)(C)[C@@H]3C(=O)O)c2ccccc2)C(=O)C1=O [PIPERACILLIN] was run?
**A.** Its Activity is 51%.

**Q.** What about the MIC50 (Schaalia meyeri [2]) of the same molecule?
**A.** Its MIC50 is 1 µg/mL (≈ 1.93 µM).

**Q.** And the MIC90 (Schaalia meyeri [2])?
**A.** Its MIC90 is 8 µg/mL (≈ 15.5 µM).

**Q.** And the Activity (Prevotella bivia [3])?
**A.** The Activity was 100%.

**Q.** What about the MIC50 (Phocaeicola vulgatus [4]) of the same molecule?
**A.** Its MIC50 is 128 µg/mL (≈ 247 µM).

**Q.** What about the MIC90 (Phocaeicola vulgatus [4]) of the same molecule?
**A.** The MIC90 was over 256 µg/mL.

**Q.** What about the MIC50 (Hoylesella oralis [5]) of the same molecule?
**A.** The MIC50 was at most 0.03 µg/mL.

**Q.** And the MIC90 (Hoylesella oralis [5])?
**A.** The MIC90 was 4 µg/mL.

**Q.** What about the Activity (Actinomyces naeslundii [6]) of the same molecule?
**A.** The Activity was 0%.

**Q.** What about the MIC50 (Hoylesella oralis [7]) of the same molecule?
**A.** The MIC50 was 16 µg/mL (≈ 30.9 µM).

**Q.** What about the MIC90 (Hoylesella oralis [7]) of the same molecule?
**A.** Its MIC90 is 128 µg/mL (≈ 247 µM).

**Q.** What about the Activity (Schaalia odontolytica [8]) of the same molecule?
**A.** The Activity was 92%.

**Q.** And the Activity (Prevotella buccae [9])?
**A.** The Activity was 11%.

**Q.** What about the Activity (Clostridium perfringens) of the same molecule?
**A.** Its Activity is 100%.

**Q.** And the MIC50 [10]?
**A.** The MIC50 was 1 µg/mL (≈ 1.93 µM).

**Q.** And the MIC90 [10]?
**A.** The MIC90 was 8 µg/mL (≈ 15.5 µM).

**Q.** And the MIC50 (Actinomyces naeslundii [11])?
**A.** The MIC50 was 1 µg/mL (≈ 1.93 µM).

**Q.** And the MIC90 (Actinomyces naeslundii [11])?
**A.** The MIC90 was 8 µg/mL (≈ 15.5 µM).

**Q.** What about the MIC50 [12] of the same molecule?
**A.** Its MIC50 is 128 µg/mL (≈ 247 µM).

**Q.** What about the MIC90 [12] of the same molecule?
**A.** Its MIC90 is over 256 µg/mL.

**Q.** And the Activity (Prevotella buccae [13])?
**A.** The Activity was 100%.

**Q.** What about the MIC [14] of the same molecule?
**A.** The MIC was 0.06 µg/mL (≈ 0.116 µM).

**Q.** What about the Activity (Schaalia meyeri [15]) of the same molecule?
**A.** The Activity was 0%.

**Q.** What about the MIC50 (Bacteroides fragilis [16]) of the same molecule?
**A.** The MIC50 was 8 µg/mL (≈ 15.5 µM).

**Q.** What about the MIC90 (Bacteroides fragilis [16]) of the same molecule?
**A.** Its MIC90 is over 256 µg/mL.

**Q.** What about the MIC50 (Prevotella bivia [17]) of the same molecule?
**A.** Its MIC50 is 16 µg/mL (≈ 30.9 µM).

**Q.** And the MIC90 (Prevotella bivia [17])?
**A.** The MIC90 was 128 µg/mL (≈ 247 µM).

**Q.** And the Activity (Clostridioides difficile [18])?
**A.** Its Activity is 100%.

**Q.** What about the MIC (Fusobacterium mortiferum) of the same molecule?
**A.** The MIC was 0.06 µg/mL (≈ 0.116 µM).

**Q.** And the MIC50 (Anaerococcus prevotii [19])?
**A.** The MIC50 was 0.125 µg/mL.

**Q.** What about the MIC90 (Anaerococcus prevotii [19]) of the same molecule?
**A.** The MIC90 was 0.125 µg/mL.

**Q.** What about the MIC (Fusobacterium necrogenes) of the same molecule?
**A.** Its MIC is 0.06 µg/mL (≈ 0.116 µM).

**Q.** And the Activity (Finegoldia magna [20])?
**A.** Its Activity is 100%.

**Q.** What about the Activity [21] of the same molecule?
**A.** Its Activity is 100%.

**Q.** And the Activity (Bacteroides ovatus [22])?
**A.** Its Activity is 42%.

**Q.** What about the Activity (Prevotella intermedia) of the same molecule?
**A.** The Activity was 0%.

**Q.** What about the Activity (Clostridioides difficile [23]) of the same molecule?
**A.** Its Activity is 100%.

**Q.** What about the Activity (Anaerococcus prevotii [24]) of the same molecule?
**A.** The Activity was 100%.

**Q.** What about the MIC (Fusobacterium nucleatum) of the same molecule?
**A.** Its MIC is 0.03 µg/mL.

**Q.** What about the Activity (Bacteroides ovatus [25]) of the same molecule?
**A.** The Activity was 7%.

**Q.** What about the Activity (Anaerococcus prevotii [26]) of the same molecule?
**A.** Its Activity is 0%.

**Q.** What about the Activity [27] of the same molecule?
**A.** The Activity was 0%.

**Q.** And the Activity (Finegoldia magna [28])?
**A.** The Activity was 0%.

**Q.** What about the Activity (Eggerthella lenta) of the same molecule?
**A.** The Activity was 0%.

**Q.** And the Activity [29]?
**A.** Its Activity is 51%.

**Q.** And the MIC50 (Schaalia odontolytica [30])?
**A.** The MIC50 was 1 µg/mL (≈ 1.93 µM).

**Q.** And the MIC90 (Schaalia odontolytica [30])?
**A.** Its MIC90 is 8 µg/mL (≈ 15.5 µM).

**Q.** And the Activity (Bacteroides caccae)?
**A.** Its Activity is 51%.

**Q.** And the Activity (Schaalia odontolytica [31])?
**A.** Its Activity is 92%.

**Q.** And the Activity (Eubacterium sp.)?
**A.** The Activity was 92%.

**Q.** What about the Activity [32] of the same molecule?
**A.** The Activity was 42%.

**Q.** What about the Activity (Bacteroides fragilis [33]) of the same molecule?
**A.** The Activity was 67%.

**Q.** What about the Activity (Phocaeicola vulgatus [34]) of the same molecule?
**A.** Its Activity is 89%.
